The source made the active and inactive calls. No cut-off for these calls is given here.
Key:
[1] = Drug uptake in human A375M cells xenografted in mouse tumor at 250 uCi, iv after 40 mins by micro SPECT-CT analysis in presence of c[RGD-(3'I-y)-(3R)-carboxymorpholine]; type: ADME, organism-based, Neoplasm; details: in vivo
Summary of the method: (§1)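 SCID bg/bg mice bore s.c. shoulder grafts of 1 × 10⁶ A375 M cells plus 0.5 × 10⁶ TGFβ-activated HDF in PBS/Matrigel 1:1. Under anesthesia on a 37 °C bed, mice received 7–10 MBq tracer in 200 μL saline via tail vein. CT was acquired at 30 min, then SPECT from 40 min pi (20–36 keV window). Displacement runs got cold compound (18 mg/kg) 10 min before tracer. Tumor ROI was normalized to contralateral muscle as (TA−BA)/BA.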

Spleen = assay: Biodistribution in non tumor bearing iv dosed mouse spleen after 1 to 24 hrs by micro SPECT-CT analysis; type: ADME, organism-based; details: in vivo
Kidney = assay: Biodistribution in non tumor bearing iv dosed mouse kidney after 120 mins by micro SPECT-CT analysis; type: ADME, organism-based; details: in vivo, 2 h
[2] = Drug uptake in human A375M cells xenografted in SCID mouse tumor at 250 uCi, iv after 40 mins by micro SPECT-CT analysis; type: ADME, organism-based, Neoplasm; details: in vivo; summary of the method: as §1
Mus musculus = assay: Biodistribution in non tumor bearing iv dosed mouse gallbladder after 120 mins by micro SPECT-CT analysis; type: ADME, organism-based, Gall bladder; details: in vivo, 2 h
Thyroid gland = assay: Biodistribution in non tumor bearing iv dosed mouse thyroid after 24 hrs by micro SPECT-CT analysis; type: ADME, organism-based; details: in vivo
Integrin alpha-V/beta-3 [3] = biological target: T1, Integrin alpha-V/beta-3 (Homo sapiens, UniProt P05106+P06756); assay: Inhibition of integrin alphavbeta3 expressing human A375M cell adhesion to vitronectin at 0.1 to 10 uM after 30 mins by crystal violet staining method in presence of 2 mmol/L of MnCl2; type: protein-complex assay
Summary of the method: (§2)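 Wells coated overnight at 4 °C with fibronectin (1 μg/mL) or vitronectin (10 μg/mL), blocked with 1% BSA/PBS 1 h at 37 °C. Cells in serum-free medium were preincubated with ligand (final 0.1, 1 or 10 μM) 30 min at 37 °C, then seeded at 4–5 × 10⁴/well for 2 h at 37 °C. HUVEC were IL-1β (400 U/mL)-stimulated; melanoma runs included 2 mmol/L MnCl₂. Adherent cells were stained with crystal violet, read at 540 nm, triplicate, ≥3 repeats.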

HUVEC [4] = assay: Inhibition of IL-1beta-induced alphaV, beta3, beta5, alpha5, beta1, and alphavbeta3 expressing HUVEC adhesion to vitronectin at 0.1 to 10 uM after 30 mins by crystal violet staining method; type: functional, cell-based; details: Homo sapiens; summary of the method: as §2
HDF [5] = assay: Inhibition of HDF adhesion to vitronectin at 0.1 to 10 uM after 30 mins by crystal violet staining method; type: functional; details: Homo sapiens; summary of the method: as §2
HDF [6] = assay: Inhibition of HDF adhesion to fibronectin at 0.1 to 10 uM after 30 mins by crystal violet staining method; type: functional; details: Homo sapiens; summary of the method: as §2
HUVEC [7] = assay: Inhibition of IL-1beta-induced alphav, beta3, beta5, alpha5, beta1 and alphavbeta3 expressing HUVEC adhesion to fibronectin at 0.1 to 10 uM after 30 mins by crystal violet staining method; type: functional, cell-based; details: Homo sapiens; summary of the method: as §2
Integrin alpha-V/beta-3 [8] = biological target: T1, Integrin alpha-V/beta-3; assay: Inhibition of integrin alphaVbeta3 expressing human A375M cell adhesion to fibronectin at 0.1 to 10 uM after 30 mins by crystal violet staining method in presence of 2 mmol/L of MnCl2; type: protein-complex assay; summary of the method: as §2
HUVEC [9] = assay: Antiangiogenic activity against HUVEC seeded on matrigel layer assessed as inhibition of capillary like tube formation at 0.01 uM to 10 uM after 16 to 18 hrs by microscopic analysis; type: functional, cell-based; details: Homo sapiens
Integrin alpha-V/beta-3 [10] = biological target: T1, Integrin alpha-V/beta-3; assay: Displacement of [125I] echistatin from alphaVbeta3 integrin isolated from human placenta after 3 hrs by liquid scintillation counter
Target sequence in this assay (P05106 27-788 limits assumed): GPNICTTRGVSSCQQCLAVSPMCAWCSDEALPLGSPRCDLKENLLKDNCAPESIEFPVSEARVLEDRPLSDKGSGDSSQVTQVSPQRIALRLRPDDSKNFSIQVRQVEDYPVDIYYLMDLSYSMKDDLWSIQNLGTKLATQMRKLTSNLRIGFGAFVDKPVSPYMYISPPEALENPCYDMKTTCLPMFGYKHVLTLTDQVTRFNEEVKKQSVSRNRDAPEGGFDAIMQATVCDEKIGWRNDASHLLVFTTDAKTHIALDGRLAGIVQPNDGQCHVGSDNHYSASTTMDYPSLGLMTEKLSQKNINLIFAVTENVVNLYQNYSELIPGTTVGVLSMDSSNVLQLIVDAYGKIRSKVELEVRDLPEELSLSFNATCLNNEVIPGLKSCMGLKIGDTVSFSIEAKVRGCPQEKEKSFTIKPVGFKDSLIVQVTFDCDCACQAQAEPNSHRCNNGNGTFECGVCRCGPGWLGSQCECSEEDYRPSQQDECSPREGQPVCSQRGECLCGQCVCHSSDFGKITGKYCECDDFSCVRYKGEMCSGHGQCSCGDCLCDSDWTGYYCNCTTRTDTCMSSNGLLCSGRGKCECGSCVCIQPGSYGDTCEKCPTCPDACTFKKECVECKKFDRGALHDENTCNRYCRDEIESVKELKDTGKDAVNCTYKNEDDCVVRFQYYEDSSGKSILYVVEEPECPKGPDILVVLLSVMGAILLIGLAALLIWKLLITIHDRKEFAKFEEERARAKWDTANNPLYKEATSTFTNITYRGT
Target sequence in this assay (P06756 31-889 limits assumed): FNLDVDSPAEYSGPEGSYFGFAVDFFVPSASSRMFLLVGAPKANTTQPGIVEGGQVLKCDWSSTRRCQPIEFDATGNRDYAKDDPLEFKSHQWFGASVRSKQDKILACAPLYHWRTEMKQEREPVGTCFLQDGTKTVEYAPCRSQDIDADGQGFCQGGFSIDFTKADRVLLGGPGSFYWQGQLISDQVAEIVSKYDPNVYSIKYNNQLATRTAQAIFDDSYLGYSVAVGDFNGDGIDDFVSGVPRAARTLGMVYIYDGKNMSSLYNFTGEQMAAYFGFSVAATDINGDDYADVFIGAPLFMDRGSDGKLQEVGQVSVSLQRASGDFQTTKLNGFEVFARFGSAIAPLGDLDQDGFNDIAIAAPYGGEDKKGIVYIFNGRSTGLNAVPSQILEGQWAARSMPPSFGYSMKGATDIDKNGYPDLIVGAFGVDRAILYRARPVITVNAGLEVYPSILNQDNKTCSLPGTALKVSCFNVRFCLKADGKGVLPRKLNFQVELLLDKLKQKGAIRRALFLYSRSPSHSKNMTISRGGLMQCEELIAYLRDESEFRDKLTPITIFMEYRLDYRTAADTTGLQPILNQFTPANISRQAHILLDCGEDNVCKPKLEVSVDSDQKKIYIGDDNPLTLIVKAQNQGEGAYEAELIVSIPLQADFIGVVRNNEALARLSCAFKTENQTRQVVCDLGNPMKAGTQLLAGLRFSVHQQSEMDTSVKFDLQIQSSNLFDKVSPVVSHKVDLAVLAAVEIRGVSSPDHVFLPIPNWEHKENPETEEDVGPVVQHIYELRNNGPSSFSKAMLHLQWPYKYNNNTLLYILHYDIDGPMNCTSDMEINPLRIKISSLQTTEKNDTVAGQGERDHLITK
Target sequence in this assay (P06756 891-1048 limits assumed): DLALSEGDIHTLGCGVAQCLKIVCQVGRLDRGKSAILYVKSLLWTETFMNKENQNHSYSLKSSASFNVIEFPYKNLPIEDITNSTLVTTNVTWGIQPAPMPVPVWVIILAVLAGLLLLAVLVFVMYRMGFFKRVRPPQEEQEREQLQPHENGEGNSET

| Compound | Drug uptake [1] | Drug uptake (Spleen) | Drug uptake (Kidney) | Drug uptake [2] | Drug uptake (Mus musculus) | Drug uptake (Thyroid gland) | inhibition (Integrin alpha-V/beta-3 [3]) | inhibition (HUVEC [4]) | inhibition (HDF [5]) | inhibition (HDF [6]) | inhibition (HUVEC [7]) | inhibition (Integrin alpha-V/beta-3 [8]) | inhibition (HUVEC [9]) | IC50 (Integrin alpha-V/beta-3 [10]) [nM] |
| --- | --- | --- | --- | --- | --- | --- | --- | --- | --- | --- | --- | --- | --- | --- |
| N=C(N)NCCC[C@@H]1NC(=O)[C@H]2COCCN2C(=O)[C@@H](Cc2ccc(O)c([125I])c2)NC(=O)[C@H](CC(=O)O)NC(=O)CNC1=O | Active | Active | Active | Active | Active | Active | – | – | – | – | – | – | – | – |
| N=C(N)NCCC[C@@H]1NC(=O)[C@H]2COCCN2C(=O)[C@@H](Cc2ccc(O)cc2)NC(=O)[C@H](CC(=O)O)NC(=O)CNC1=O | – | – | – | – | – | – | Active | Active | Active | Active | Active | Active | inactive | – |
| N=C(N)NCCC[C@@H]1NC(=O)[C@H]2COCCN2C(=O)[C@@H](Cc2ccccc2)NC(=O)[C@H](CC(=O)O)NC(=O)CNC1=O | – | – | – | – | – | – | Active | Active | Active | Active | Active | Active | inactive | – |
| N=C(N)NCCC[C@@H]1NC(=O)[C@H]2COCCN2C(=O)[C@@H](Cc2ccc(O)c(I)c2)NC(=O)[C@H](CC(=O)O)NC(=O)CNC1=O | – | – | – | – | – | – | Active | Active | Active | Active | Active | Active | inactive | 48 |
